Experimental data: ChEMBL document CHEMBL1177669, “Synthesis and biological study of 3-(phenylsulfonyl)thieno[2,3-e][1,2,3]triazolo[1,5-a]pyrimidines as potent and selective serotonin 5-HT6 receptor antagonists” (Bioorg Med Chem, 2010)

Experiments:
[1] = target: T1, 5-hydroxytryptamine receptor 6 (Homo sapiens, UniProt P50406); assay: Antagonist activity at human recombinant 5HT6 receptor expressed in HEK293 cells assessed as inhibition of serotonin-induced cAMP production; assay type: functional, cell-based
Outline: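 HEK293 cells stably expressing recombinant human 5-HT6R, stimulated with serotonin. cAMP from adenylyl cyclase measured by LANCE. Compounds screened at 5 and 10 μM. IC50 determined for compounds giving more than 50% inhibition of cAMP synthesis at 5 μM.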

[2] = target: T1, 5-hydroxytryptamine receptor 6; assay: Binding affinity to human recombinant 5HT6 receptor expressed in HEK293 cells by radioligand displacement assay; assay type: cell-based
Outline: (§1)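 Competitive radioligand binding at the 5-HT6 receptor, run by MDS Pharma Services as part of a serotonin receptor panel. IC50 and Ki values derived.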

[3] = target: T1, 5-hydroxytryptamine receptor 6; assay: Binding affinity to 5HT6 receptor; outline: as §1
[4] = target: T1, 5-hydroxytryptamine receptor 6; assay: Displacement of radioligand from human recombinant 5HT6 receptor in competitive radioligand binding assay

T1 sequence (P50406 whole entry): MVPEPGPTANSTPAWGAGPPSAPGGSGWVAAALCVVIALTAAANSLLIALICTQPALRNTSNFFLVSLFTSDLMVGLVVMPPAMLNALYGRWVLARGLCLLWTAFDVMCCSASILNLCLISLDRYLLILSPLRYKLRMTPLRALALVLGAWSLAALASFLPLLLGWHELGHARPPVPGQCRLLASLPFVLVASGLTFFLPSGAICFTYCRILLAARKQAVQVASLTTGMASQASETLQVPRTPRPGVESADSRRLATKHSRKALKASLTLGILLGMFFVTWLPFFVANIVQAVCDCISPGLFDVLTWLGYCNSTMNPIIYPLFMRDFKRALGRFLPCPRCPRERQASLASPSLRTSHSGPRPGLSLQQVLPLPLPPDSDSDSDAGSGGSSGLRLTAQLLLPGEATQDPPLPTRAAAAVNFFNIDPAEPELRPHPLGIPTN

Row | IC50 [1] | IC50 [2] | SMILES | other results
1 | 1220 nM | 99.1 nM | Cc1ccc(C)c(S(=O)(=O)c2nnn3c2nc(N)c2sccc23)c1 | Ki [2]: 46 nM
2 | 350 nM | 28.3 nM | Cc1ccc(C)c(S(=O)(=O)c2nnn3c2nc(NC(C)C)c2sccc23)c1 | 
3 | 40 nM | 6.1 nM | O=S(=O)(c1ccccc1)c1nnn2c1nc(NCc1ccco1)c1sccc12 | Ki [2]: 2.8 nM
4 |  |  | CCC(C)Nc1nc2c(S(=O)(=O)c3ccccc3)nnn2c2ccsc12 (centres undefined) | IC50 [3]: 9.6 nM
5 | 260 nM | > 30 nM | O=S(=O)(c1ccccc1)c1nnn2c1nc(NCc1cccnc1)c1sccc12 | 
6 |  | 34.3 nM | CC(C)CCNc1nc2c(S(=O)(=O)c3ccc(Br)cc3)nnn2c2ccsc12 | Ki [2]: 15.9 nM
7 | 110 nM | 3.6 nM | O=S(=O)(c1ccccc1)c1nnn2c1nc(NCc1cccs1)c1sccc12 | Ki [2]: 1.7 nM
8 |  | > 300 nM | CN(C)CCNc1nc2c(S(=O)(=O)c3ccccc3)nnn2c2ccsc12 | 
9 |  | 188 nM | O=S(=O)(c1ccccc1)c1nnn2c1nc(N1CCCC1)c1sccc12 | Ki [2]: 87.5 nM
10 | 63 nM | 17.5 nM | O=S(=O)(c1ccccc1)c1nnn2c1nc(NCC1CCCO1)c1sccc12 (centres undefined) | Ki [2]: 8.1 nM
11 |  | 56.7 nM | CC12CC3CC(C)(C1)CC(Nc1nc4c(S(=O)(=O)c5ccccc5)nnn4c4ccsc14)(C3)C2 | Ki [2]: 26.3 nM
12 | 200 nM | 6.9 nM | O=S(=O)(c1ccccc1)c1nnn2c1nc(NC1CCCCC1)c1sccc12 | Ki [2]: 3.2 nM
13 | 500 nM | > 30 nM | CN(Cc1cccnc1)c1nc2c(S(=O)(=O)c3ccccc3)nnn2c2ccsc12 | 
14 |  | 221 nM | CC(Nc1nc2c(S(=O)(=O)c3ccccc3)nnn2c2ccsc12)C12CC3CC(CC(C3)C1)C2 (centres undefined) | Ki [2]: 103 nM
15 |  | 62.1 nM | O=S(=O)(c1ccc(Br)cc1)c1nnn2c1nc(NCc1ccc3c(c1)OCO3)c1sccc12 | Ki [2]: 28.8 nM
16 | 1250 nM | 31.7 nM | O=S(=O)(c1cccc(Cl)c1)c1nnn2c1nc(NCc1cccnc1)c1sccc12 | Ki [2]: 14.7 nM
17 | 870 nM | > 300 nM | CN(C)CCN(C)c1nc2c(S(=O)(=O)c3ccccc3)nnn2c2ccsc12 | 
18 | 140 nM | 11.9 nM | O=S(=O)(c1ccccc1)c1nnn2c1nc(NC1CCCC1)c1sccc12 | Ki [2]: 5.5 nM
19 | 1210 nM |  | Cc1ccc(Nc2nc3c(S(=O)(=O)c4cccc(Cl)c4)nnn3c3ccsc23)cc1 | 
20 | 480 nM |  | O=S(=O)(c1cccc(Cl)c1)c1nnn2c1nc(NCc1ccc(F)cc1)c1sccc12 | 

Row | IC50 [1] | IC50 [2] | SMILES | other results
21 | 290 nM |  | COc1ccccc1CNc1nc2c(S(=O)(=O)c3ccccc3)nnn2c2ccsc12 | 
22 | 540 nM |  | CC(Nc1nc2c(S(=O)(=O)c3ccc(Br)cc3)nnn2c2ccsc12)c1ccccc1 (centres undefined) | 
23 | > 5000 nM |  | CCc1ccc(S(=O)(=O)c2nnn3c2nc(NCCC(C)C)c2sccc23)cc1 | 
24 | 580 nM |  | CCN(Cc1ccccc1)c1nc2c(S(=O)(=O)c3ccc(Br)cc3)nnn2c2ccsc12 | 
25 | 370 nM | 65 nM | CC(C)Nc1nc2c(S(=O)(=O)c3ccccc3)nnn2c2ccsc12 | Ki [2]: 30.2 nM
26 | 1900 nM |  | CCc1ccc(S(=O)(=O)c2nnn3c2nc(N(CC)CC)c2sccc23)cc1 | 
27 | 600 nM |  | O=S(=O)(c1ccccc1)c1nnn2c1nc(Nc1ccc(F)cc1)c1sccc12 | 
28 | 1330 nM |  | Cc1ccc(S(=O)(=O)c2nnn3c2nc(N(C)Cc2ccccc2)c2sccc23)cc1C | 
29 | 1050 nM |  | CCc1ccc(S(=O)(=O)c2nnn3c2nc(NCCc2ccccc2)c2sccc23)cc1 | 
30 | 90 nM |  | Cc1ccc(S(=O)(=O)c2nnn3c2nc(NCc2cccs2)c2sccc23)cc1C | 
31 | > 5000 nM |  | COCCNc1nc2c(S(=O)(=O)c3ccc(C(C)C)cc3)nnn2c2ccsc12 | 
32 | 2500 nM |  | O=S(=O)(c1cccc(Cl)c1)c1nnn2c1nc(Nc1ccc(F)cc1)c1sccc12 | 
33 | 1930 nM |  | Cc1ccc(C)c(S(=O)(=O)c2nnn3c2nc(N2CCOCC2)c2sccc23)c1 | 
34 | 2030 nM |  | CC1CCCN(c2nc3c(S(=O)(=O)c4ccccc4)nnn3c3ccsc23)C1 (centres undefined) | 
35 | 260 nM |  | COCCCNc1nc2c(S(=O)(=O)c3ccccc3)nnn2c2ccsc12 | 
36 | 590 nM |  | Cc1ccc(C)c(S(=O)(=O)c2nnn3c2nc(NC2CCCC2)c2sccc23)c1 | 
37 | 68 nM |  | CC(C)CCNc1nc2c(S(=O)(=O)c3cccc(Cl)c3)nnn2c2ccsc12 | 
38 | 590 nM |  | Cc1cccc(Nc2nc3c(S(=O)(=O)c4ccc(C(C)C)cc4)nnn3c3ccsc23)c1 | 
39 | 260 nM |  | Cc1ccc(S(=O)(=O)c2nnn3c2nc(NCc2ccccc2)c2sccc23)cc1 | 
40 | 1290 nM |  | COCCCNc1nc2c(S(=O)(=O)c3cc(C)ccc3C)nnn2c2ccsc12 | 

Row | IC50 [1] | IC50 [2] | SMILES | other results
41 | 410 nM |  | O=S(=O)(c1ccc(Cl)cc1)c1nnn2c1nc(NCc1ccco1)c1sccc12 | 
42 | 860 nM |  | COc1cccc(Nc2nc3c(S(=O)(=O)c4ccc(C)c(C)c4)nnn3c3ccsc23)c1 | 
43 | 2000 nM |  | CC1CCCN(c2nc3c(S(=O)(=O)c4cccc(Cl)c4)nnn3c3ccsc23)C1 (centres undefined) | 
44 | 170 nM |  | O=S(=O)(c1ccccc1)c1nnn2c1nc(NC1CCCCCC1)c1sccc12 | 
45 | 820 nM |  | Cc1ccc(S(=O)(=O)c2nnn3c2nc(NC2CCCCC2)c2sccc23)cc1C | 
46 | 3810 nM |  | Cc1ccc(S(=O)(=O)c2nnn3c2nc(Nc2cccc(F)c2)c2sccc23)cc1 | 
47 | 860 nM |  | Cc1ccc(C)c(S(=O)(=O)c2nnn3c2nc(NCCC(C)C)c2sccc23)c1 | 
48 | 180 nM |  | Cc1ccc(S(=O)(=O)c2nnn3c2nc(NC(C)c2ccccc2)c2sccc23)cc1 (centres undefined) | 
49 |  | > 30 nM | CN(C)c1nc2c(S(=O)(=O)c3ccccc3)nnn2c2ccsc12 | IC50 [4]: > 300 nM
50 | > 5000 nM |  | CCc1ccc(S(=O)(=O)c2nnn3c2nc(NCCCOC)c2sccc23)cc1 | 
51 | 780 nM |  | CN(C)CCN(C)c1nc2c(S(=O)(=O)c3cccc(Cl)c3)nnn2c2ccsc12 | 
52 | 1540 nM |  | O=S(=O)(c1cccc(Cl)c1)c1nnn2c1nc(N1CCCCCC1)c1sccc12 | 
53 | > 5000 nM |  | CCCCNc1nc2c(S(=O)(=O)c3ccc(C(C)C)cc3)nnn2c2ccsc12 | 
54 | 170 nM |  | O=S(=O)(c1cccc(Cl)c1)c1nnn2c1nc(NC1CCCC1)c1sccc12 | 
55 | 29 nM |  | O=S(=O)(c1cccc(Cl)c1)c1nnn2c1nc(NCC1CCCO1)c1sccc12 (centres undefined) | 
56 | 1430 nM |  | Cc1ccc(S(=O)(=O)c2nnn3c2nc(Nc2ccc(Cl)cc2)c2sccc23)cc1C | 
57 | > 5000 nM |  | CC(C)CCNc1nc2c(S(=O)(=O)c3ccc(C(C)C)cc3)nnn2c2ccsc12 | 
58 | 2010 nM |  | Cc1ccc(C)c(Nc2nc3c(S(=O)(=O)c4ccc(Br)cc4)nnn3c3ccsc23)c1 | 
